An excerpt weighted towards active compounds, which were near 4.9% of everything screened.
STAT1 blocker = inhibitors of IFN-gamma induced STAT1 signaling | NIH 3T3 STAT1-luciferase reporter, luminescence | inhibition, % at 5.5 µM | 200,000 tested, 0.35% active | AID 920;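 active = inhibition above a set limit, the mean inhibition across all tested compounds plus 3 SD, cut at about 34% in these data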
STAT3 act = increases IL-6 driven STAT3 reporter signal | activation (% of control), % at 5.6 µM | 190,000 tested, 0.91% active | U3A cells, IL-6 STAT3-luciferase reporter, luminescence; 100% = signal with IL-6 EC80 alone;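 active = activation above the screen-wide mean of compound activation plus 3 SD, cut at about 130% in these data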
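Test system: Human STAT1-deficient U3A cells with stable STAT3-luciferase reporter | Also added: Interleukin-6, 33 ng/mL | Timing: Compound pre-incubation 1 h before IL-6, then 6 h stimulation at 37 °C | Technique: Luciferase reporter luminescence | Read-out: Percent of IL-6-only median luminescence | Benchmarks: IL-6-only wells as 100% reference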
STAT1 activator = increases IFN-gamma driven STAT1 reporter signal. activation (% of control), % at 5.5 µM. 200,000 tested, 2.6% active. NIH 3T3 STAT1-luciferase reporter, luminescence; 100% = IFN-gamma alone, no compound. AID 932;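 active = activation above the screen-wide mean activation plus 3 SD, cut at about 130% in these data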
FLuc inhib CS = Photinus pyralis luciferase inhibition counter-screen; P08659; ATPLite firefly luciferase biochemical luminescence, 10 min; 200,000 tested, 1.5% active; AID 1006; inhibition, % at 10 µM;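 active = inhibition above about 50% when tested at 10 µM, limit read from the data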
Target sequence (P08659 whole entry, looked up): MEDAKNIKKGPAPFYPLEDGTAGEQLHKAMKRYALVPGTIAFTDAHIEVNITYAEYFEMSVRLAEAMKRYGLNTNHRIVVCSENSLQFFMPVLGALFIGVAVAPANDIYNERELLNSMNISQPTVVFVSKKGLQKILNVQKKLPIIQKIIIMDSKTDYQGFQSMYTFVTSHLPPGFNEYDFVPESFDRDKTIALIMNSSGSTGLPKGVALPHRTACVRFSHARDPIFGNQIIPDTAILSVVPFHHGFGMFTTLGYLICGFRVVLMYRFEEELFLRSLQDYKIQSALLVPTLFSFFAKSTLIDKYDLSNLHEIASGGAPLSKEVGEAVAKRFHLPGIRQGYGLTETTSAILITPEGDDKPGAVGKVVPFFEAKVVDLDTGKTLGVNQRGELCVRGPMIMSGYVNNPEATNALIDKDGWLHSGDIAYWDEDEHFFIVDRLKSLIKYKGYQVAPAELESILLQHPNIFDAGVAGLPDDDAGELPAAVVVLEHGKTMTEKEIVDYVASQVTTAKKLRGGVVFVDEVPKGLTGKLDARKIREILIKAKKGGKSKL
STAT3 inh-1 = reduces IL-6 driven STAT3 reporter signal; U3A cells, IL-6 STAT3-luciferase reporter, luminescence; host cell line lacks STAT1; inhibition, % at 5.5 µM; 190,000 tested, 0.89% active; AID 862;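 active = inhibition above the mean inhibition across all screened compounds plus 3 SD, cut at about 44% in these data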
FLuc act counter = affects firefly luciferase, flagging false hits in luciferase stimulation screens | P08659 | ATPlite luciferase biochemical, luminescence, 10 min; 0 = ATP-free wells, 1 = DMSO control | activation factor at 10 µM | 200,000 tested, under 10 active;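 active = luciferase activation factor, scaled between plate controls, of at least 2 with compound at 10 µM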
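Material: luciferase plus luciferin reagent, cell-free. Medium: PBS buffer for ATP. Also added: ATP substrate, dispensed from a 10.24 µM working solution in PBS. Doses: test compounds dosed from 2 mM stocks in 100% DMSO. Incubation: 10 min post-reagent at room temperature. Technique: light output (luminescence). Read-out basis: luminescence gain marking luciferase activators.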
STAT3 inh-2 = STAT3 inhibition, confirmation assay. shares compounds with STAT3 inh-1. U3A cells, IL-6 STAT3 luciferase reporter, luminescence; cell line lacks STAT1. inhibition, % at 5.7 µM. 1,200 tested, 45% active;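 active = inhibition above the hit cutoff computed for the primary STAT3 screen, cut at about 44% in these data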
NFkB inh 2 = inhibits NF-kappaB, counter-screen to STAT3 inhibitors. 1,200 tested, 36% active. inhibition, % at 5.7 µM. HEK293T NF-kB luciferase reporter, TNF-alpha induced. shares compounds with STAT3 inh-1;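 active = inhibition above the mean of solvent-only control wells plus 3 SD, cutoff set per campaign, cut at about 13% in these data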
STAT1 inh 2 = counter-screen for STAT3 inhibitors: STAT1 inhibition; shares compounds with STAT3 inh-1; NIH 3T3 STAT1-luciferase reporter, IFN-gamma induced, luminescence; inhibition, % at 5.7 µM; 1,200 tested, 27% active; AID 1317;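 active = inhibition above the mean plus 3 SD of solvent-only control wells, limit set per screening run, cut at about 16% in these data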
A number is an active result; – = inactive; · = no result given.

SMILES	STAT1 blocker	STAT3 act	STAT1 activator	FLuc inhib CS	STAT3 inh-1	FLuc act counter	STAT3 inh-2	NFkB inh 2	STAT1 inh 2
CCOC(=O)Cc1csc(SCC(=O)c2c(N)n(CC(C)C)c(=O)n(C)c2=O)n1	–	–	–	–	64.1	–	52.0	–	–
Cc1cc(O)cc2c(=O)c3ccccc3sc12	–	–	–	–	–	–	·	·	·
Oc1c(C=Nc2ccccc2)sc2ccccc12	–	–	–	95	66	–	–	–	–
COc1ccc(C(=O)Nc2ccc(N3CCN(C(=O)c4ccccc4)CC3)cc2)cc1[N+](=O)[O-]	–	–	–	–	–	–	·	·	·
CCc1nnc(NC(=O)CSc2ncnc3scc(-c4ccc(C)cc4)c23)s1	–	–	–	–	–	–	·	·	·
O=C(NCc1ccccc1Cl)c1cccc(NC(=O)c2ccccc2)c1	–	–	–	–	–	–	·	·	·
CCOc1ccc(-n2c(-c3ccccc3)c[n+]3c2CCC3)cc1	–	–	–	–	71.0	–	58.8	–	22.4
Oc1ccc(-c2nnc(-c3ccc(O)cc3)nn2)cc1	–	–	–	78	51	–	62	–	–
O=C(Nc1ccc(Cl)cc1)Nc1ccccc1C(=O)O	–	–	–	90	62	–	–	–	–
COc1ccc(OC(=O)CCc2c[nH]c3ccccc23)cc1	–	–	–	–	–	–	·	·	·
CC(=O)c1cn(CC(=O)Nc2ccccc2C)c2ccccc12	–	–	–	–	44	–	44	–	–
N/C(=N\OC(=O)c1ccc(Cl)cc1)c1ccccn1	–	–	–	97	87	–	–	–	–
Cc1ccc(-n2c(C)nc3c(cnn3-c3ccc(F)cc3)c2=O)cc1	–	–	–	–	53.0	–	–	–	–
CCC(=O)Nc1cccc(-c2nnc(-c3cccc(NC(=O)CC)c3)o2)c1	–	–	–	–	–	–	·	·	·
OC1CCN(C(=S)Nc2ccc(Oc3ccccc3)cc2)CC1	–	–	–	–	–	–	·	·	·
Cc1ccc(SCc2nc(-c3ccccc3)no2)cc1	–	–	–	–	–	–	·	·	·
O=c1c2ccccc2nc2ccc(N3CCOCC3)nn12	–	–	–	–	–	–	·	·	·
COc1cc(C(=O)N2CCN(c3ncnc4sc(C)c(C)c34)CC2)cc(OC)c1OC	37	–	–	–	52	–	45	17	31
CCOc1ccc(NC(=S)N2CCN(c3ccc(N4CCOCC4)nn3)CC2)cc1	–	–	–	–	–	–	·	·	·
c1ccc(-c2ncc(-c3ccn[nH]3)s2)cc1	–	–	–	66.4	46.2	–	–	–	–
COc1ccccc1NC(=O)c1oc2ccccc2c1NC(=O)c1cc(OC)c(OC)c(OC)c1	–	–	–	·	–	·	·	·	·
CCc1nn2cc(-c3ccccc3)nc2s1	–	–	–	89	91	–	69	38	–
Cc1ccc(OCc2nc(-c3ccccn3)no2)cc1	–	–	–	–	–	–	·	·	·
Cc1cccc(C)c1NS(=O)(=O)c1ccc2c(c1)C(=O)c1ccccc1C2=O	–	–	–	–	–	–	·	·	·
Cc1ccc(-c2cnc3cc(C)nn3c2)cc1	–	–	–	91.2	69.1	–	–	–	–
SMILES	STAT1 blocker	STAT3 act	STAT1 activator	FLuc inhib CS	STAT3 inh-1	FLuc act counter	STAT3 inh-2	NFkB inh 2	STAT1 inh 2
CN1CCN(c2nc(-c3cccs3)cs2)CC1	–	–	–	–	–	–	·	·	·
C=CCn1c(C)cc(C2=NNC(=NC(C)(C)C)SC2)c1C	–	–	–	90	58	–	45	28	–
Cc1ccc(C(=O)Nc2cccc(C(=O)O)c2)cc1S(=O)(=O)N1CCCCC1	–	–	–	–	55	–	–	14	18
CCOc1ccc(-n2c(-c3ccccc3)nnc2-c2ccccc2)cc1	–	–	–	–	–	–	·	·	·
COc1ccc(-c2noc(-c3ccccc3F)n2)cc1	–	–	–	–	–	–	·	·	·
O=C(N/N=C/c1cccnc1)c1[nH]ncc1Br	–	–	–	–	–	–	·	·	·
O=C1c2ccc(Br)cc2C(=O)N1c1ccc(Cc2ccncc2)cc1	–	–	–	–	59	–	59	–	–
Nc1nc(CN2CCCCCC2)nc(Nc2ccccc2)n1	–	–	–	–	–	–	·	·	·
COC(=O)c1ccccc1OCCCOc1ccc(C)cc1OC	–	–	–	–	58.7	–	–	–	–
Cc1ccc2nc(-c3ccc(NC(=O)CCS(=O)(=O)c4ccccc4)cc3)sc2c1	–	–	–	–	72	–	48	22	–
CNC(=S)N=Nc1c(O)[nH]c2ccccc12	–	–	–	–	–	–	·	·	·
COc1ccc(OC)c(NC(=O)c2cnc3ccccn3c2=O)c1	–	–	–	·	–	·	·	·	·
CCCCOc1ncnc2c1[nH]c1ccc(F)cc12	–	–	–	–	82.6	–	74.2	18.6	31.8
CCCCC(=O)c1ccc(O)cc1O	–	–	–	·	–	·	·	·	·
CC(C)(C)C(=O)Nc1ccc(-c2cn3ccsc3n2)cc1	–	–	–	96	72	–	–	–	–
COC(=O)Nc1ccc(OCC(=O)N2CCOCC2)cc1	–	–	–	–	–	–	·	·	·
COc1cc(/C=N\Nc2nc3ccccc3[nH]2)cc(OC)c1OC	–	–	–	–	74.3	–	–	19.5	–
Cc1ccc(S(=O)(=O)C(C#N)c2nc3ccccc3nc2N2CCN(C)CC2)cc1C (stereo not given)	–	–	–	–	50.4	–	–	–	–
CN(C)c1ccc(-c2ccncc2)cc1	·	·	·	–	·	–	·	·	·
CNC(=O)CN1C(=O)CSc2ncccc21	–	–	–	–	–	–	·	·	·
COc1ccc(-c2ccc3ccccc3n2)cc1	–	–	–	71.6	55.0	–	–	–	–
Cc1ccc(NC(=O)COc2ccccc2[N+](=O)[O-])nc1	–	–	–	80	51	–	–	–	–
